# Results published in ChEMBL document CHEMBL2424583, “Structure-activity relationship and in vitro and in vivo evaluation of the potent cytotoxic anti-microtubule agent N-(4-methoxyphenyl)-N,2,6-trimethyl-6,7-dihydro-5H-cyclopenta[d]pyrimidin-4-aminium chloride and its analogues as antitumor agents” (J Med Chem, 2013).
# Active and inactive are the calls of the source. No cut-off for these calls is given here.
# Experiments:
# [1] = test system: HCT-116; test: Cytotoxicity against human HCT116 cells assessed as growth inhibition after 48 hrs by SRB assay; assay type: functional; settings: HCT-116, 48 h
# [2] = test system: HOP-92; test: Cytotoxicity against human HOP92 cells assessed as growth inhibition after 48 hrs by SRB assay; assay type: functional; settings: HOP-92, 48 h
# [3] = test system: IGROV-1; test: Cytotoxicity against human IGROV1 cells assessed as growth inhibition after 48 hrs by SRB assay; assay type: functional; settings: IGROV-1, 48 h
# [4] = test system: SNB-75; test: Cytotoxicity against human SNB75 cells assessed as growth inhibition after 48 hrs by SRB assay; assay type: functional; settings: SNB-75, 48 h
# [5] = test system: SN12C; test: Cytotoxicity against human SN12C cells assessed as growth inhibition after 48 hrs by SRB assay; assay type: functional
# [6] = test system: SR; test: Cytotoxicity against human SR cells assessed as growth inhibition after 48 hrs by SRB assay; assay type: functional
# [7] = test system: TK-10; test: Cytotoxicity against human TK10 cells assessed as growth inhibition after 48 hrs by SRB assay; assay type: functional; settings: TK-10, 48 h
# [8] = test system: NCI-H460; test: Cytotoxicity against human NCI-H460 cells assessed as growth inhibition after 48 hrs by SRB assay; assay type: functional; settings: NCI-H460, 48 h
# [9] = test system: HCC 2998; test: Cytotoxicity against human HCC2998 cells assessed as growth inhibition after 48 hrs by SRB assay; assay type: functional; settings: HCC 2998, 48 h
# [10] = test system: KM12; test: Cytotoxicity against human KM12 cells assessed as growth inhibition after 48 hrs by SRB assay; assay type: functional; settings: KM12, 48 h
# [11] = Induction of microtubule depolymerization in rat A10 cells after 18 hrs by indirect immunofluorescence assay; assay type: cell-based
# Outline: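 A-10 cells were exposed to vehicle or compound for 18 h, fixed, and microtubules were visualized by indirect immunofluorescence. EC50 is the concentration causing about 50% microtubule loss, from at least three independent experiments.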
# [12] = test system: SK-OV-3; test: Antiproliferative activity against human SKOV3 cells after 48 hrs by SRB assay; assay type: functional, cell-based; settings: SK-OV-3, 48 h
# Outline: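 Isogenic pairs: parental SK-OV-3 alongside its Pgp-overexpressing subline MDR-M6-6, and parental HeLa alongside βIII-tubulin-transfected HeLa. Antiproliferative IC50 measured by sulforhodamine B assay, averaged from at least three independent experiments ± SD. Relative resistance is the transduced-line IC50 divided by the parental-line IC50.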
# [13] = molecular target: T1, Tubulin (Sus scrofa) (UniProt P02554+P02550); test: Displacement of [3H]-colchicine from pig brain tubulin at 5 uM after 10 mins by scintillation counting analysis relative to control
# T1 sequence (P02550 whole entry, looked up): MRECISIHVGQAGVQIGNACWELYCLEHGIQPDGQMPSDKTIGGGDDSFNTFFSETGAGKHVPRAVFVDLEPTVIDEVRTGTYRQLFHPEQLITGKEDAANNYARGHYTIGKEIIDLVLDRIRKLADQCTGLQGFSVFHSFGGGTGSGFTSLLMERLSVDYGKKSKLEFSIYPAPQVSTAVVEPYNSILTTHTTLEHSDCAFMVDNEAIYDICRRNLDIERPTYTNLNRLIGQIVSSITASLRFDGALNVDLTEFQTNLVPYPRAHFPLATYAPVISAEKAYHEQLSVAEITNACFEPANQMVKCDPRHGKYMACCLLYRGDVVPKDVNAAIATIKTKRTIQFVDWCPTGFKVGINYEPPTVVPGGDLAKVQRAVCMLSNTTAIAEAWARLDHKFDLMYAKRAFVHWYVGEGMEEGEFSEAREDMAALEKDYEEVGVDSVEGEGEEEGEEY
# T1 sequence (P02554 whole entry, looked up): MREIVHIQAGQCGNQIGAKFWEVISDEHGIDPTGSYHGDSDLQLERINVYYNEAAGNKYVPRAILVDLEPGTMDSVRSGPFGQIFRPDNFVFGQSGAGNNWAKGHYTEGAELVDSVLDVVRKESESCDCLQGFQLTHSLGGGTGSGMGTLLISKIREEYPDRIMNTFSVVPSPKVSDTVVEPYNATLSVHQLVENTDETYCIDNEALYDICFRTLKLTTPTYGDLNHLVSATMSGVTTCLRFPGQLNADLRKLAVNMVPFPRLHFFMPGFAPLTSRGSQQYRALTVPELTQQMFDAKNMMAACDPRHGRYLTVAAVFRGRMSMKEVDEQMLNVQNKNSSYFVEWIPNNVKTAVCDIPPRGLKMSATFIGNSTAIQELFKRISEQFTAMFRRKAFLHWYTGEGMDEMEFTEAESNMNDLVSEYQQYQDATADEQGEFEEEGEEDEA
# [14] = test system: PC-3; test: Cytotoxicity against human PC3 cells assessed as growth inhibition after 48 hrs by SRB assay; assay type: functional; settings: PC-3, 48 h
# [15] = test system: A549; test: Cytotoxicity against human A549 cells assessed as growth inhibition after 48 hrs by SRB assay; assay type: functional; settings: A549, 48 h
# [16] = test system: NCI-H522; test: Cytotoxicity against human NCI-H522 cells assessed as growth inhibition after 48 hrs by SRB assay; assay type: functional; settings: NCI-H522, 48 h
# [17] = test system: MDA-MB-435; test: Cytotoxicity against human MDA-MB-435 cells assessed as growth inhibition after 48 hrs by SRB assay; assay type: functional; settings: MDA-MB-435, 48 h
# [18] = test system: CCRF-CEM; test: Cytotoxicity against human CCRF-CEM cells assessed as growth inhibition after 48 hrs by SRB assay; assay type: functional
# [19] = test system: RXF 393; test: Cytotoxicity against human RXF393 cells assessed as growth inhibition after 48 hrs by SRB assay; assay type: functional; settings: RXF 393, 48 h
# [20] = Cytotoxicity against human NCI-ADR-RES cells assessed as growth inhibition after 48 hrs by SRB assay; assay type: functional
# [21] = molecular target: T1, Tubulin (Sus scrofa); test: Displacement of [3H]-colchicine from pig brain tubulin at 1 uM after 10 mins by scintillation counting analysis relative to control
# [22] = test system: SK-MEL-2; test: Cytotoxicity against human SK-MEL-2 cells assessed as growth inhibition after 48 hrs by SRB assay; assay type: functional; settings: SK-MEL-2, 48 h
# [23] = test system: LOX IMVI; test: Cytotoxicity against human LOXIMVI cells assessed as growth inhibition after 48 hrs by SRB assay; assay type: functional
# [24] = test system: NCI-H322M; test: Cytotoxicity against human NCI-H322M cells assessed as growth inhibition after 48 hrs by SRB assay; assay type: functional
# [25] = test system: SW-620; test: Cytotoxicity against human SW620 cells assessed as growth inhibition after 48 hrs by SRB assay; assay type: functional; settings: SW-620, 48 h
# [26] = test system: HCT-15; test: Cytotoxicity against human HCT15 cells assessed as growth inhibition after 48 hrs by SRB assay; assay type: functional; settings: HCT-15, 48 h
# [27] = test system: DU-145; test: Cytotoxicity against human DU145 cells assessed as growth inhibition after 48 hrs by SRB assay; assay type: functional; settings: DU-145, 48 h
# [28] = test system: SK-MEL-28; test: Cytotoxicity against human SK-MEL-28 cells assessed as growth inhibition after 48 hrs by SRB assay; assay type: functional; settings: SK-MEL-28, 48 h
# [29] = test system: MDA-MB-468; test: Cytotoxicity against human MDA-MB-468 cells assessed as growth inhibition after 48 hrs by SRB assay; assay type: functional; settings: MDA-MB-468, 48 h
# [30] = test system: MDA-MB-435; test: Cell cycle arrest in human MDA-MB-435 cells assessed as […] at 25 nM after 24 hrs by FACS flow cytometric analysis; assay type: functional, cell-based
# Outline: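 MDA-MB-435 cells plated and allowed to adhere 24 h, then exposed to drug for 24 h. Cells harvested, stained with Krishan's reagent, and DNA content analysed by flow cytometry.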
# [31] = test system: M14; test: Cytotoxicity against human M14 cells assessed as growth inhibition after 48 hrs by SRB assay; assay type: functional; settings: M14, 48 h
# [32] = test system: OVCAR-5; test: Cytotoxicity against human OVCAR5 cells assessed as growth inhibition after 48 hrs by SRB assay; assay type: functional; settings: OVCAR-5, 48 h
# [33] = test system: ACHN; test: Cytotoxicity against human ACHN cells assessed as growth inhibition after 48 hrs by SRB assay; assay type: functional
# [34] = test system: MDA-MB-231; test: Cytotoxicity against human MDA-MB-231 cells assessed as growth inhibition after 48 hrs by SRB assay; assay type: functional; settings: MDA-MB-231, 48 h
# [35] = test system: SK-MEL-5; test: Cytotoxicity against human SK-MEL-5 cells assessed as growth inhibition after 48 hrs by SRB assay; assay type: functional; settings: SK-MEL-5, 48 h
# [36] = test system: BT-549; test: Cytotoxicity against human BT549 cells assessed as growth inhibition after 48 hrs by SRB assay; assay type: functional; settings: BT-549, 48 h
# [37] = test system: HT-29; test: Cytotoxicity against human HT-29 cells assessed as growth inhibition after 48 hrs by SRB assay; assay type: functional; settings: HT-29, 48 h
# [38] = test system: NCI-H226; test: Cytotoxicity against human NCI-H226 cells assessed as growth inhibition after 48 hrs by SRB assay; assay type: functional; settings: NCI-H226, 48 h
# [39] = test system: NCI-H23; test: Cytotoxicity against human NCI-H23 cells assessed as growth inhibition after 48 hrs by SRB assay; assay type: functional; settings: NCI-H23, 48 h
# [40] = test system: MOLT-4; test: Cytotoxicity against human MOLT4 cells assessed as growth inhibition after 48 hrs by SRB assay; assay type: functional; settings: MOLT-4, 48 h
# [41] = test system: UACC-62; test: Cytotoxicity against human UACC62 cells assessed as growth inhibition after 48 hrs by SRB assay; assay type: functional; settings: UACC-62, 48 h
compound,measurement,setting,value
COc1ccc(N(C)c2nc(C)nc3c2CC(C)C3)cc1.Cl (racemic),GI50,[1],15.1 nM
same,GI50,[2],55.4 nM
same,GI50,[3],11 nM
same,GI50,[4],< 10 nM
same,GI50,[5],31.8 nM
same,GI50,[6],< 10 nM
same,GI50,[7],292 nM
same,GI50,[8],23.4 nM
same,GI50,[9],24 nM
same,GI50,[10],< 10 nM
same,EC50,[11],56 nM
same,IC50,[12],38.6 nM
same,inhibition (INH),[13],84%
same,GI50,[14],14.6 nM
same,GI50,[15],24.4 nM
same,GI50,[16],< 10 nM
same,GI50,[17],< 10 nM
same,GI50,[18],16.3 nM
same,GI50,[19],< 10 nM
same,GI50,[20],< 10 nM
same,inhibition,[21],60%
same,GI50,[22],33.1 nM
same,GI50,[23],22.7 nM
same,GI50,[24],59 nM
same,GI50,[25],< 10 nM
same,GI50,[26],< 10 nM
same,GI50,[27],21.4 nM
same,GI50,[28],< 10 nM
same,GI50,[29],< 10 nM
same,Activity,[30],Active
same,GI50,[31],10.2 nM
same,GI50,[32],38.5 nM
same,GI50,[33],14.6 nM
same,GI50,[34],24.6 nM
same,GI50,[35],< 10 nM
same,GI50,[36],21.9 nM
same,GI50,[37],11.8 nM
same,GI50,[38],31.5 nM
same,GI50,[39],16.4 nM
same,GI50,[40],31.8 nM
same,GI50,[41],< 10 nM
COc1ccc(N(C)c2nc(C)nc3c2CCC3)cc1.Cl,GI50,[1],< 10 nM
same,GI50,[2],16 nM
same,GI50,[3],12.8 nM
same,GI50,[4],< 10 nM
same,GI50,[5],33 nM
same,GI50,[6],< 10 nM
same,GI50,[7],42.7 nM
same,GI50,[8],10.3 nM
same,GI50,[9],16.4 nM
same,GI50,[10],< 10 nM
same,EC50,[11],25.9 nM
same,IC50,[12],11.3 nM
same,inhibition,[13],92%
same,GI50,[14],< 10 nM
same,GI50,[15],15 nM
same,GI50,[16],< 10 nM
same,GI50,[17],< 10 nM
same,GI50,[18],< 10 nM
same,GI50,[19],< 10 nM
same,GI50,[20],< 10 nM
same,inhibition,[21],70%
same,GI50,[22],11.9 nM
same,GI50,[23],18.4 nM
same,GI50,[24],48.8 nM
same,GI50,[25],< 10 nM
same,GI50,[26],< 10 nM
same,GI50,[27],19.6 nM
same,GI50,[28],< 10 nM
same,GI50,[29],< 10 nM
same,Activity,[30],Active
same,GI50,[31],< 10 nM
same,GI50,[32],36.4 nM
same,GI50,[33],< 10 nM
same,GI50,[34],25.9 nM
same,GI50,[35],< 10 nM
same,GI50,[36],21.8 nM
same,GI50,[37],< 10 nM
same,GI50,[38],34.7 nM
same,GI50,[39],22.3 nM
same,GI50,[40],27.8 nM
same,GI50,[41],< 10 nM
